From ChEMBL document CHEMBL4689842, “EUbOPEN Chemogenomics Library wave 1” (2021)
Where “and” joins values, the source holds several entries; their conditions need not be identical. Equal entries are not always repeated.

Tested on: HEK-293T
Assay: Multiplex assay against HEK293T;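 for Population Tubulin-Different-Phenotype (%): share of the cells with healthy nuclei that show this phenotype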
Type: toxicity, cell-based
Conditions: human
How it was run: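 Live cells were stained at seeding with Hoechst33342, BioTracker Green Microtubule Cytoskeleton Dye, MitoTracker Red and Annexin V Alexa Fluor 680. Following compound addition, they were imaged on a CQ1 microscope at 37°C and 5% CO2 and gated by CellPathfinder machine learning into Hoechst high-intensity objects or normal cells, with normal cells split into healthy, pyknosed or fragmented nuclei and pyknosed cells into mitotic or apoptotic. Tubulin, mitochondrial-mass and membrane-permeability phenotypes are per cents of healthy-nucleus cells.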

[1] = 12 h, 1 µM, compound concentration 1 uM, replicate 1
[2] = 12 h, 1 µM, compound concentration 1 uM, replicate 2
[3] = 12 h, 10 µM, compound concentration 10 uM, replicate 1
[4] = 12 h, 10 µM, compound concentration 10 uM, replicate 2
[5] = 24 h, 1 µM, compound concentration 1 uM, replicate 1
[6] = 24 h, 1 µM, compound concentration 1 uM, replicate 2
[7] = 24 h, 10 µM, compound concentration 10 uM, replicate 1
[8] = 24 h, 10 µM, compound concentration 10 uM, replicate 2
[9] = 48 h, 1 µM, compound concentration 1 uM, replicate 1
[10] = 48 h, 1 µM, compound concentration 1 uM, replicate 2
[11] = 48 h, 10 µM, compound concentration 10 uM, replicate 1
[12] = 48 h, 10 µM, compound concentration 10 uM, replicate 2

CCn1c(=O)c(-c2ccc(-c3cncs3)cc2Cl)cc2cnc(Nc3ccc(N4CCN(C)CC4)cc3)nc21
Population Apoptotic (%) [1]: 34%
Population Fragmented Nuclei (%) [1]: 7%
Population Healthy Nuclei (%) [1]: 46%
Population Hoechst High Intensity Objects (%) [1]: 14%
Population Membrane Permeable-Phenotype (%) [1]: 2%
Population Mitochondria Different-Phenotype (%) [1]: 79%
Population Mitotic Cells (%) [1]: 65%
Population Normal (%) [1]: 85%
Population Pyknosed Nuclei (%) [1]: 46%
Population Tubulin-Different-Phenotype (%) [1]: 55%
Total Cell Count [1]: 232
Population Apoptotic (%) [2]: 10%
Population Fragmented Nuclei (%) [2]: 5%
Population Healthy Nuclei (%) [2]: 48%
Population Hoechst High Intensity Objects (%) [2]: 2%
Population Membrane Permeable-Phenotype (%) [2]: 9%
Population Mitochondria Different-Phenotype (%) [2]: 13%
Population Mitotic Cells (%) [2]: 89%
Population Normal (%) [2]: 97%
Population Pyknosed Nuclei (%) [2]: 45%
Population Tubulin-Different-Phenotype (%) [2]: 18%
Total Cell Count [2]: 288
Population Apoptotic (%) [3]: 52%
Population Fragmented Nuclei (%) [3]: 47%
Population Healthy Nuclei (%) [3]: 21%
Population Hoechst High Intensity Objects (%) [3]: 62%
Population Membrane Permeable-Phenotype (%) [3]: 5%
Population Mitochondria Different-Phenotype (%) [3]: 93%
Population Mitotic Cells (%) [3]: 47%
Population Normal (%) [3]: 37%
Population Pyknosed Nuclei (%) [3]: 30%
Population Tubulin-Different-Phenotype (%) [3]: 93%
Total Cell Count [3]: 1090
Population Apoptotic (%) [4]: 15%
Population Fragmented Nuclei (%) [4]: 7%
Population Healthy Nuclei (%) [4]: 55%
Population Hoechst High Intensity Objects (%) [4]: 4%
Population Membrane Permeable-Phenotype (%) [4]: 20%
Population Mitochondria Different-Phenotype (%) [4]: 16%
Population Mitotic Cells (%) [4]: 84%
Population Normal (%) [4]: 95%
Population Pyknosed Nuclei (%) [4]: 37%
Population Tubulin-Different-Phenotype (%) [4]: 38%
Total Cell Count [4]: 174
Population Apoptotic (%) [5]: 57%
Population Fragmented Nuclei (%) [5]: 11%
Population Healthy Nuclei (%) [5]: 42%
Population Hoechst High Intensity Objects (%) [5]: 14%
Population Membrane Permeable-Phenotype (%) [5]: 2%
Population Mitochondria Different-Phenotype (%) [5]: 55%
Population Mitotic Cells (%) [5]: 42%
Population Normal (%) [5]: 85%
Population Pyknosed Nuclei (%) [5]: 45%
Population Tubulin-Different-Phenotype (%) [5]: 45%
Total Cell Count [5]: 233
Population Apoptotic (%) [6]: 12%
Population Fragmented Nuclei (%) [6]: 4%
Population Healthy Nuclei (%) [6]: 65%
Population Hoechst High Intensity Objects (%) [6]: 1%
Population Membrane Permeable-Phenotype (%) [6]: 8%
Population Mitochondria Different-Phenotype (%) [6]: 15%
Population Mitotic Cells (%) [6]: 87%
Population Normal (%) [6]: 98%
Population Pyknosed Nuclei (%) [6]: 29%
Population Tubulin-Different-Phenotype (%) [6]: 31%
Total Cell Count [6]: 358
Population Apoptotic (%) [7]: 59%
Population Fragmented Nuclei (%) [7]: 59%
Population Healthy Nuclei (%) [7]: 8%
Population Hoechst High Intensity Objects (%) [7]: 71%
Population Membrane Permeable-Phenotype (%) [7]: 0%
Population Mitochondria Different-Phenotype (%) [7]: 92%
Population Mitotic Cells (%) [7]: 40%
Population Normal (%) [7]: 28%
Population Pyknosed Nuclei (%) [7]: 31%
Population Tubulin-Different-Phenotype (%) [7]: 97%
Total Cell Count [7]: 1552
Population Apoptotic (%) [8]: 30%
Population Fragmented Nuclei (%) [8]: 11%
Population Healthy Nuclei (%) [8]: 57%
Population Hoechst High Intensity Objects (%) [8]: 4%
Population Membrane Permeable-Phenotype (%) [8]: 15%
Population Mitochondria Different-Phenotype (%) [8]: 39%
Population Mitotic Cells (%) [8]: 69%
Population Normal (%) [8]: 95%
Population Tubulin-Different-Phenotype (%) [8]: 64%
Total Cell Count [8]: 177
Population Apoptotic (%) [9]: 50%
Population Fragmented Nuclei (%) [9]: 14%
Population Healthy Nuclei (%) [9]: 57%
Population Hoechst High Intensity Objects (%) [9]: 13%
Population Membrane Permeable-Phenotype (%) [9]: 3%
Population Mitochondria Different-Phenotype (%) [9]: 33%
Population Mitotic Cells (%) [9]: 49%
Population Normal (%) [9]: 86%
Population Pyknosed Nuclei (%) [9]: 28%
Population Tubulin-Different-Phenotype (%) [9]: 36%
Total Cell Count [9]: 308
Population Apoptotic (%) [10]: 11%
Population Fragmented Nuclei (%) [10]: 6%
Population Healthy Nuclei (%) [10]: 80%
Population Hoechst High Intensity Objects (%) [10]: 3%
Population Membrane Permeable-Phenotype (%) [10]: 7%
Population Mitochondria Different-Phenotype (%) [10]: 4%
Population Mitotic Cells (%) [10]: 88%
Population Normal (%) [10]: 96%
Population Pyknosed Nuclei (%) [10]: 13%
Population Tubulin-Different-Phenotype (%) [10]: 29%
Total Cell Count [10]: 591
Population Apoptotic (%) [11]: 64%
Population Fragmented Nuclei (%) [11]: 72%
Population Healthy Nuclei (%) [11]: 6%
Population Hoechst High Intensity Objects (%) [11]: 74%
Population Membrane Permeable-Phenotype (%) [11]: 0%
Population Mitochondria Different-Phenotype (%) [11]: 84%
Population Mitotic Cells (%) [11]: 35%
Population Normal (%) [11]: 25%
Population Pyknosed Nuclei (%) [11]: 20%
Population Tubulin-Different-Phenotype (%) [11]: 75%
Total Cell Count [11]: 1798
Population Apoptotic (%) [12]: 36%
Population Fragmented Nuclei (%) [12]: 8%
Population Healthy Nuclei (%) [12]: 70%
Population Hoechst High Intensity Objects (%) [12]: 4%
Population Membrane Permeable-Phenotype (%) [12]: 9%
Population Mitochondria Different-Phenotype (%) [12]: 25%
Population Mitotic Cells (%) [12]: 63%
Population Normal (%) [12]: 95%
Population Tubulin-Different-Phenotype (%) [12]: 63%
Total Cell Count [12]: 238

C[C@H]1Oc2cc(cnc2N)-c2c(nn(C)c2C#N)CN(C)C(=O)c2ccc(F)cc21 [LORLATINIB]
Population Apoptotic (%) [1]: 21% and 18%
Population Fragmented Nuclei (%) [1]: 16% and 9%
Population Healthy Nuclei (%) [1]: 66% and 76%
Population Hoechst High Intensity Objects (%) [1]: 11% and 7%
Population Membrane Permeable-Phenotype (%) [1]: 7% and 4%
Population Mitochondria Different-Phenotype (%) [1]: 3% and 5%
Population Mitotic Cells (%) [1]: 78% and 81%
Population Normal (%) [1]: 88% and 92%
Population Pyknosed Nuclei (%) [1]: 17% and 14%
Population Tubulin-Different-Phenotype (%) [1]: 2% and 3%
Total Cell Count [1]: 529 and 617
Population Apoptotic (%) [2]: 5% and 14%
Population Fragmented Nuclei (%) [2]: 6% and 7%
Population Healthy Nuclei (%) [2]: 87%
Population Hoechst High Intensity Objects (%) [2]: 2%
Population Membrane Permeable-Phenotype (%) [2]: 3% and 1%
Population Mitochondria Different-Phenotype (%) [2]: 7% and 6%
Population Mitotic Cells (%) [2]: 94% and 85%
Population Normal (%) [2]: 97%
Population Pyknosed Nuclei (%) [2]: 6% and 5%
Population Tubulin-Different-Phenotype (%) [2]: 9%
Total Cell Count [2]: 1515 and 1456
Population Apoptotic (%) [5]: 18% and 15%
Population Fragmented Nuclei (%) [5]: 12% and 7%
Population Healthy Nuclei (%) [5]: 75% and 82%
Population Hoechst High Intensity Objects (%) [5]: 3% and 4%
Population Membrane Permeable-Phenotype (%) [5]: 10% and 9%
Population Mitochondria Different-Phenotype (%) [5]: 2% and 5%
Population Mitotic Cells (%) [5]: 81% and 84%
Population Normal (%) [5]: 96% and 95%
Population Pyknosed Nuclei (%) [5]: 12% and 9%
Population Tubulin-Different-Phenotype (%) [5]: 5% and 4%
Total Cell Count [5]: 614 and 730
Population Apoptotic (%) [6]: 3% and 7%
Population Fragmented Nuclei (%) [6]: 14% and 18%
Population Healthy Nuclei (%) [6]: 80% and 78%
Population Membrane Permeable-Phenotype (%) [6]: 8% and 3%
Population Mitochondria Different-Phenotype (%) [6]: 1%
Population Mitotic Cells (%) [6]: 96% and 92%
Population Pyknosed Nuclei (%) [6]: 4% and 3%
Population Tubulin-Different-Phenotype (%) [6]: 9% and 3%
Total Cell Count [6]: 2424 and 2417
